According to ChEMBL document CHEMBL2040713, “Finger-loop inhibitors of the HCV NS5b polymerase. Part 1: Discovery and optimization of novel 1,6- and 2,6-macrocyclic indole series” (Bioorg Med Chem Lett, 2012):

Key:
Hepatitis C virus = experiment: Antiviral activity against HCV infected in human […] cells assessed as inhibition of viral RNA replication; format: functional, organism-based, Hepacivirus hominis
Summary of the method: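 Replicon assay: subgenomic HCV RNA replication in Huh-7 cells carrying a bicistronic expression construct. Inhibition expressed as EC50.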

[1] = Inhibition of purified HCV NS5B Cdelta21 polymerase; design: species or system Hepacivirus hominis
[2] = Half life in Sprague-Dawley rat at 2 mg/kg, iv and 10 mg/kg, po; format: ADME, organism-based; conditions: in vivo
Summary of the method: (§1)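 Sprague–Dawley rats, single dose. IV arm at 2 mg/kg in PEG400/saline (70:30), with plasma kinetics determined. Oral arm at 10 mg/kg in PEG400 containing 2% Vitamin E TPGS, compared against the iv data.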

[3] = Volume of distribution at steady state in Sprague-Dawley rat at 2 mg/kg, iv and 10 mg/kg, po; format: ADME, organism-based; conditions: in vivo, read-out: Vdss; summary of the method: as §1
[4] = Drug level in Sprague-Dawley rat liver at 2 mg/kg, iv and 10 mg/kg, po after 7 hrs; format: ADME, organism-based; conditions: read-out: Drug uptake
Summary of the method: (§2)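 Sprague–Dawley rats given 2 mg/kg iv in PEG400/saline (70:30) or 10 mg/kg po in PEG400 with 2% Vitamin E TPGS. Liver concentration (ng/g) measured 7 h post dose. Liver-to-plasma ratio taken at the same time.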

[5] = Ratio of drug level in liver to plasma in Sprague-Dawley rat at 2 mg/kg, iv and 10 mg/kg, po after 7 hrs; format: ADME, organism-based; summary of the method: as §2
[6] = Clearance in Sprague-Dawley rat at 2 mg/kg, iv and 10 mg/kg, po; format: ADME, organism-based; conditions: in vivo; summary of the method: as §1
[7] = Oral bioavailability in Sprague-Dawley rat at 10 mg/kg; format: ADME, organism-based; conditions: in vivo; summary of the method: as §1
[8] = Drug metabolism in rat liver microsomes at 5 uM after 15 mins; format: ADME, Microsome; conditions: read-out: Drug metabolism
[9] = Drug metabolism in human liver microsomes at 5 uM after 15 mins; format: ADME, Microsome; conditions: read-out: Drug metabolism
Liver microsomes = experiment: Metabolic stability in human liver microsomes assessed as glutathione conjugates formation at 40 uM in presence of glutathione; format: ADME, Microsome
Summary of the method: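 Human liver microsomes (1 mg/mL protein) in 100 mM KPi, pH 7.4, with 5 mM MgCl2, 1 mM EDTA and 2 mM NADPH. Trapping agent was 2 mM GSH, or a GSH/stable-label GSH mix (1 mM/1 mM). Compound at 40 µM final, added from a 20 mM stock. Read-out was glutathione conjugate formation.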

[10] = Apparent permeability from apical to basolateral side of human Caco2 cells; format: ADME, cell-based; conditions: Caco-2
[11] = Efflux ratio of compound permeability in human Caco2 cells; format: ADME, cell-based; conditions: Caco-2

| SMILES | EC50 (Hepatitis C virus) [nM] | IC50 [1] [nM] | metabolised at 0.25 h, 5 µM [8] [%] | metabolised at 0.25 h, 5 µM [9] [%] | also measured |
| --- | --- | --- | --- | --- | --- |
| COc1ccc(-c2c(C3CCCCC3)c3ccc4cc3n2CC(=O)NCCN(C)CCNS(=O)(=O)NC4=O)cc1 | 3470 | 440 | – | – | – |
| CN1CCCCCNC(=O)Cn2c(-c3ccoc3)c(C3CCCCC3)c3ccc(cc32)C(=O)NS1(=O)=O | 790 | – | 63 | 67 | half-life [2]: 24 min; Vd [3]: 2.4 L/kg; concentration at 7 h [4]: 3740 ng/g; Kp at 7 h [5]: 150; clearance [6]: 123 mL/min/kg; bioavailability [7]: 40% |
| CN1CCCCCNC(=O)COc2ccc(F)cc2-c2c(C3CCCCC3)c3ccc(cc3n2C)C(=O)NS1(=O)=O | 680 | 88 | 56 | 59 | – |
| O=C1Cn2c(-c3ccoc3)c(C3CCCCC3)c3ccc(cc32)C(=O)NCCCCCCN1 | 4300 | 9500 | > 95 | > 95 | – |
| CN1CCOCCN(C)S(=O)(=O)NC(=O)c2ccc3c(C4CCCCC4)c(n(C)c3c2)-c2ccccc2OCC1=O | 190 | 110 | 50 | 65 | half-life [2]: 60 min; Vd [3]: 7 L/kg; concentration at 7 h [4]: 1720 ng/g; Stability (Liver microsomes): Stable; Kp at 7 h [5]: 64; clearance [6]: 115 mL/min/kg; bioavailability [7]: 14% |
| CN1CCCCN(C)S(=O)(=O)NC(=O)c2ccc3c(C4CCCCC4)c(n(C)c3c2)-c2ccccc2OCC1=O | 310 | 97 | 60 | 92 | half-life [2]: 18 min; Vd [3]: 2.6 L/kg; concentration at 7 h [4]: 1520 ng/g; Kp at 7 h [5]: 99; clearance [6]: 128 mL/min/kg; bioavailability [7]: 9% |
| COc1ccc(-c2c(C3CCCCC3)c3ccc4cc3n2CC(=O)NN(C)CCN2CCN(CC2)S(=O)(=O)NC4=O)cc1 | 3500 | – | – | – | – |
| COc1ccc2c(c1)OCC(=O)N(C)CCCCN(C)S(=O)(=O)NC(=O)c1ccc3c(C4CCCCC4)c-2n(C)c3c1 | 170 | 54 | 64 | 96 | – |
| O=C1Cn2c(-c3ccoc3)c(C3CCCCC3)c3ccc(cc32)C(=O)NS(=O)(=O)C/C=C/CCN1 | 7500 | – | – | – | Papp A→B [10]: < 1 ×10⁻⁶ cm/s; efflux ratio [11]: > 25 |
| CN1CCCCNC(=O)COc2ccccc2-c2c(C3CCCCC3)c3ccc(cc3n2C)C(=O)NS1(=O)=O | 7560 | 1900 | – | – | – |
| CN1CCCCNC(=O)Cn2c(-c3ccoc3)c(C3CCCCC3)c3ccc(cc32)C(=O)NS1(=O)=O | 1580 | 110 | – | – | – |
| CN1C/C=C/CCNC(=O)Cn2c(-c3ccoc3)c(C3CCCCC3)c3ccc(cc32)C(=O)NS1(=O)=O | 720 | – | – | – | – |
| COc1ccc(-c2c(C3CCCCC3)c3ccc4cc3n2CC(=O)NCCCCN(C)S(=O)(=O)NC4=O)cc1 | 1760 | 180 | – | – | – |
| CN1CCCCCNC(=O)Cn2c(-c3ccc(Cl)cc3)c(C3CCCCC3)c3ccc(cc32)C(=O)NS1(=O)=O | 590 | 190 | – | – | – |
| COc1ccc(-c2c(C3CCCCC3)c3ccc4cc3n2CC(=O)NCCCCCN(C)S(=O)(=O)NC4=O)cc1 | 350 | – | – | – | – |
| CN1CCCCCNC(=O)COc2cc(F)ccc2-c2c(C3CCCCC3)c3ccc(cc3n2C)C(=O)NS1(=O)=O | 460 | 110 | 58 | 81 | – |
| O=C1Cn2c(-c3ccoc3)c(C3CCCCC3)c3ccc(cc32)C(=O)NCC/C=C/CCCN1 | 2600 | – | > 95 | > 95 | – |
| CC(C)n1c2c(C3CCCCC3)c3ccc(cc31)C(=O)NS(=O)(=O)N(C)CCOCCN(C)C(=O)COc1ccccc1-2 | 11900 | 1660 | 35 | 64 | – |
| CN1CCN2CCN(CC2)C(=O)COc2ccccc2-c2c(C3CCCCC3)c3ccc(cc3n2C)C(=O)NS1(=O)=O | 240 | 140 | 35 | 56 | – |
| CN1CCCCCNC(=O)COc2ccccc2-c2c(C3CCCCC3)c3ccc(cc3n2C)C(=O)NS1(=O)=O | 180 | 33 | 44 | 71 | – |
| CN1CCOCCN(C)S(=O)(=O)NC(=O)c2ccc3c(C4CCCCC4)c(n(C4CCCC4)c3c2)-c2ccccc2OCC1=O | 15700 | 1490 | 40 | 74 | – |
| CN1CCCCCNC(=O)Cn2c(-c3ccccc3)c(C3CCCCC3)c3ccc(cc32)C(=O)NS1(=O)=O | 430 | – | – | – | – |
| CN1CCCCN(C)S(=O)(=O)NC(=O)c2ccc3c(C4CCCCC4)c(-c4ccc(Cl)cc4)n(c3c2)CC1=O | 530 | – | – | – | – |
| COc1ccc2c(c1)OCC(=O)N(C)CCOCCN(C)S(=O)(=O)NC(=O)c1ccc3c(C4CCCCC4)c-2n(C)c3c1 | 150 | 56 | 52 | 69 | – |
| O=C1Cn2c(-c3ccoc3)c(C3CCCCC3)c3ccc(cc32)C(=O)NCC/C=C/CCN1 | 3400 | 2200 | > 95 | > 95 | – |
